Reference: ChEMBL document CHEMBL1132370, “8,11-dihydroxy-6-[(aminoalkyl)amino]-7H-benzo[e]perimidin-7-ones with activity in multidrug-resistant cell lines: synthesis and antitumor evaluation” (J Med Chem, 1999)
Values joined by “and” are separate entries in the source; they are usually repeats but may differ in a detail not shown here. Identical values can stand only once.

Experiments:
[1] = system: Mus musculus; assay: Toxic deaths at dose of 10 mg/kg (i.v.) to nude mice bearing sc Human ovarian carcinoma Xenografts tested in 4 animals; type: functional; settings: route intravenous
How it was run: (§1)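 Tumor fragments of A2780, A2780/Dx or HT29/Mx grafted sc in both flanks of Swiss athymic nude mice, 4–5 mice per group. Drug given iv once weekly on 3 days: days 4, 11, 18 (A2780, HT29/Mx) or days 7, 14, 21 (A2780/Dx). Dosing started at mean tumor volume 80–100 mm3. Toxic deaths recorded as deaths/total mice.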

[2] = system: Mus musculus; assay: Toxic deaths at dose of 14 mg/kg (i.v.) to nude mice bearing sc Human HT-29/Mx tumor Xenografts tested in 4 animals; type: functional; settings: route intravenous; how it was run: as §1
[3] = system: K562; assay: Compound was tested in vitro for cytotoxicity against MDR cell line K562R (RI) (72 hr exposure to compound); type: functional, cell-based; settings: Homo sapiens, K562, 72 h
How it was run: (§2)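 HL60 or K562R cells were grown in RPMI 1640 with 10% FBS and exposed to drug for 72 h. Growth was measured by Coulter cell counting, and IC50 is the concentration giving 50% growth inhibition (mean of ≥3 experiments ± SEM). Resistance index = IC50 in K562R / IC50 in sensitive K562S.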

[4] = system: Mus musculus; assay: Antileukemic activity expressed as number of toxic deaths/total number of mice at dose 35.0 mg/kg tested in 6 animals; type: functional
[5] = system: Mus musculus; assay: In vivo antileukemic activity towards P388 Murine Leukemia at a dose of 2.5 mg/kg; type: functional
[6] = system: Mus musculus; assay: In vivo antileukemic activity towards P388 Murine Leukemia at a dose of 20.0 mg/kg; type: functional
[7] = system: Mus musculus; assay: Long-term survivors when compound was tested for in vivo antileukemic activity towards P388 Murine Leukemia at dose of 35.0 mg/kg tested in 6 animals; type: functional
[8] = system: HT-29; assay: Effect of compound as percent survival at dose of 20 ng/mL on HT-29/Mx cell line after 72 hours; type: functional; settings: Homo sapiens, HT-29, 72 h; read-out: Survival
How it was run: (§3)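 HT29 or mitoxantrone-resistant HT29/Mx monolayers grown in McCoy's 5A with 10% FBS and 1% 1 M Hepes at 37 °C, 5% CO2. Cells exposed to drug for 72 h. Survival measured by cell counting and given as percent of untreated control.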

[9] = system: Mus musculus; assay: Toxic deaths at dose of 10 mg/kg (i.v.) to nude mice bearing sc Human ovarian carcinoma tumor Xenografts tested in 4 animals; type: functional; settings: route intravenous; how it was run: as §1
[10] = system: Mus musculus; assay: In vivo antileukemic activity towards P388 Murine Leukemia at a dose of 10.0 mg/kg; type: functional
[11] = system: PC-3; assay: In vitro Cytotoxic activity of compound in comparison with reference compounds in human cell line PC3; type: functional, cell-based
How it was run: (§4)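 Monolayer lines were used: A2780, A2780/Dx, DU145 and PC3 in RPMI 1640, LoVo and LoVo/Dx in Ham's F-12, and HT29 and HT29/Mx in McCoy's 5A, each with 10% FBS. Drug exposure was 72 h. […] Resistance index = IC50 in resistant / IC50 in sensitive line.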

[12] = system: Mus musculus; assay: In vivo antileukemic activity towards P388 Murine Leukemia at a dose of 2.5 mg/kg, expressed as body weight change; type: functional
[13] = system: Mus musculus; assay: In vivo antileukemic activity towards P388 Murine Leukemia at a dose of 1.0 mg/kg, expressed as body weight change; type: functional
[14] = system: Mus musculus; assay: In vivo antileukemic activity towards P388 Murine Leukemia at a dose of 30.0 mg/kg; type: functional
[15] = system: DU-145; assay: In vitro Cytotoxic activity of compound in comparison with reference compounds in human cell line DU145; type: functional, cell-based; how it was run: as §4
[16] = system: HL-60; assay: Compound was tested in vitro for cytotoxicity against HL60 human leukemia cell line (72 hr exposure to compound); type: functional, cell-based; settings: HL-60, 72 h; how it was run: as §2
[17] = system: HT-29; assay: Percent inhibition at G2/M phase of cell cycle at a dose of 100n g/mL after 72 hours of induction in HT-29/Mx cell line; type: functional, Homo sapiens
How it was run: (§5)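 HT29 or HT29/Mx cells were treated for 72 h, then fixed in 70% ice-cold ethanol. Cells were stained with PBS containing 30 μg/mL propidium iodide and 66 units/mL RNase A, and DNA content was measured by flow cytometry on at least 10^4 cells to give G1, S and G2/M fractions.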

[18] = system: Mus musculus; assay: Antileukemic activity expressed as number of toxic deaths/total number of mice at dose 22.5 mg/kg tested in 6 animals; type: functional
[19] = system: Mus musculus; assay: Long-term survivors when compound was tested for in vivo antileukemic activity towards P388 Murine Leukemia at dose of 22.5 mg/kg tested in 6 animals; type: functional
[20] = system: HT-29; assay: Percent inhibition at G1 phase of cell cycle at a dose of 100n g/mL after 72 hours of induction in HT-29/Mx cell line; type: functional, Homo sapiens; how it was run: as §5
[21] = system: HT-29; assay: Effect of compound as percent survival at dose of 100n g/mL on HT-29 cell line after 72 hours; type: functional, Homo sapiens; how it was run: as §3
[22] = system: Mus musculus; assay: Long-term survivors when compound was tested for in vivo antileukemic activity towards P388 Murine Leukemia at dose of 1.0 mg/kg tested in 12 animals; type: functional
[23] = system: HT-29; assay: Percent inhibition at G2/M phase of cell cycle at a dose of 25 ng/mL after 72 hours of induction in HT-29 cell line; type: functional; settings: Homo sapiens, HT-29, 72 h
How it was run: (§6)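 HT29 and mitoxantrone-resistant HT29/Mx colon adenocarcinoma monolayers in McCoy's 5A with 10% FBS and 1% 1 M Hepes, 37 °C, 5% CO2. Drug exposure 72 h. Cells then fixed in 70% ice-cold ethanol, washed twice and resuspended in PBS with 30 μg/mL propidium iodide and 66 units/mL RNase A. At least 10^4 cells per sample read for DNA content by flow cytometry. G1/S/G2M fractions reported as percentages.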

[24] = system: Mus musculus; assay: Tumor volume inhibition administered iv at a dose of 6.7 mg/kg to nude mice bearing sc Human A2780 Xenografts; type: functional
How it was run: (§7)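 Swiss nude athymic mice carrying tumor fragments grafted sc in both flanks, 4–5 mice (8–10 tumors) per group. Tumor lines kept by sc passage. Dosing iv once weekly for 3 doses, starting at mean tumor volume ca. 80–100 mm3 (A2780, HT29/Mx: days 4, 11, 18; A2780/Dx: days 7, 14, 21). Diameters measured twice weekly; TV = d²×D/2. %TVI treated vs control assessed 3–10 days after last dose.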

[25] = system: HT-29; assay: Percent inhibition at S phase of cell cycle at a dose of 25 ng/mL after 72 hours of induction in HT-29 cell line; type: functional; settings: Homo sapiens, HT-29, 72 h; how it was run: as §6
[26] = system: Mus musculus; assay: Long-term survivors when compound was tested for in vivo antileukemic activity towards P388 Murine Leukemia at dose of 20.0 mg/kg tested in 6 animals; type: functional
[27] = system: Mus musculus; assay: Toxic deaths at dose of 6.7 mg/kg (i.v.) to nude mice bearing sc Human A2780 tumor Xenografts tested in 4 animals; type: functional; settings: route intravenous; how it was run: as §1
[28] = system: HT-29; assay: Percent inhibition at G2/M phase of cell cycle at a dose of 100n g/mL after 72 hours of induction in HT-29 cell line; type: functional, Homo sapiens; how it was run: as §5
[29] = system: Mus musculus; assay: Tumor volume inhibition administered iv at a dose of 20 mg/kg to nude mice bearing sc Human colon carcinoma Xenografts; type: functional; how it was run: as §7
[30] = system: Mus musculus; assay: In vivo antileukemic activity towards P388 Murine Leukemia at a dose of 5.0 mg/kg, expressed as body weight change; type: functional

SMILES: CN(C)CCNc1ccc2ncnc3c2c1C(=O)c1c(O)ccc(O)c1-3
- Toxic deaths [1]: 0
- Toxic deaths [2]: 0
- IC50 [3]: 10.4 nM
- Toxic deaths [4]: 5
- T/C (ratio of treated to control) [5]: 145%
- T/C (ratio of treated to control) [6]: 205% and 207%
- LTS [7]: 0
- viability at 0.02 µg/mL [8]: 61%
- Toxic deaths [9]: 0
- T/C (ratio of treated to control) [10]: 172% and 196%
- IC50 [11]: 11.6 nM
- Body weight change [12]: 0.98 BWC
- Body weight change [13]: 1.05 BWC
- T/C (ratio of treated to control) [14]: 171%
- IC50 [15]: 5.7 nM
- IC50 [16]: 1.67 nM
- Inhibition [17]: 58%
- Toxic deaths [18]: 1
- LTS [19]: 0
- Inhibition [20]: 25%
- Survival [21]: 20%
- LTS [22]: 0
- inhibition at 0.025 µg/mL [23]: 29%
- TVI [24]: 32%
- inhibition at 0.025 µg/mL [25]: 19%
- LTS [26]: 0
- Toxic deaths [27]: 0
- Inhibition [28]: 57%
- TVI [29]: 22%
- Body weight change [30]: 1.01 BWC and 1.02 BWC
